Data on 25 compounds can be found in ChEMBL document CHEMBL1154448, “Thiazolyl/oxazolyl formazanyl indoles as potent anti-inflammatory agents” (Eur J Med Chem, 2008).

Data set [1] can be described thus: Acute toxicity in ip dosed albino mouse assessed as mortality after 24 hrs. As to conditions: in vivo, read-out: ALD50. Type of data set: organism-based. The procedure, abridged: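 Albino mice of either sex (20-28 g), separate groups given graded intraperitoneal doses; percent mortality recorded 24 h after dosing; approximate 50% lethal dose (ALD50) calculated by the method of Smith.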

Data set [2] relates to Mus musculus. In words: Analgesic activity in mouse assessed as protection against phenylquinone-induced writhes at 50 mg/kg, po administered 1 hr before phenylquinone challenge relative to control. Type of data set: functional. The procedure, abridged: (§1)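 Mice in groups of 5 were dosed orally and, 1 h later, injected i.p. with 0.25 mL of 0.02% phenylquinone in 5% ethanol. Writhes per mouse were counted for 5 min, between 5 and 10 min after the irritant. % protection = (1 − mean writhes in test group / mean writhes in control group) × 100.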

For data set [3], the system named is Rattus norvegicus. In words: Antiinflammatory activity in Albino rat assessed as inhibition of carrageenan-induced paw edema at 50 mg/kg, po administered 1 hr before carrageenan challenge by micro-pipette method relative to control. Type of data set: functional. Set-up: scale not given: the % may be the effect or the level left. The procedure, abridged:
(§2)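 Rats of either sex, 75-125 g, in groups of 6 (one control group). Compounds were suspended in gum acacia and given orally 1 h before carrageenin. Foot volume was measured by micro-pipette before and at 1 and 3 h after carrageenin. % activity was calculated from the mean oedema volumes of treated (Vt) and control (Vc) groups.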
For orientation: In the carrageenan paw model, swelling and tenderness develop within hours.

Data set [4] has as its system Mus musculus. In words: Analgesic activity in mouse assessed as protection against phenylquinone-induced writhes at 100 mg/kg, po administered 1 hr before phenylquinone challenge relative to control. It counts as functional. The procedure, abridged: as §1
In data set [5] the test system is Rattus norvegicus. In words: Antiinflammatory activity in Albino rat assessed as inhibition of carrageenan-induced paw edema at 100 mg/kg, po administered 1 hr before carrageenan challenge by micro-pipette method relative to control. Type of data set: functional. Set-up: scale not given: the % may be the effect or the level left. In outline:
as §2

Data set [6] can be described thus: Toxicity in ip dosed Albino rat assessed as ulcerogenic activity after 8 hrs. Type of data set: organism-based. As to conditions: in vivo, read-out: UD50. The procedure, abridged:
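Adult albino rats of either sex, in groups of 10, non-pregnant, fasted 24 h with water allowed. Drugs were given i.p. and animals killed 8 h later. Stomach, duodenum and jejunum were examined with a hand lens for epithelial shedding, red spots or bleeding, and erosion or ulceration. Any one sign was scored as ulcerogenic. Result reported as UD50.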

The test system of data set [7] is Rattus norvegicus. In words: Antiinflammatory activity in Albino rat assessed as inhibition of carrageenan-induced paw edema at 25 mg/kg, po administered 1 hr before carrageenan challenge by micro-pipette method relative to control. It counts as functional. Set-up: scale not given: the % may be the effect or the level left. The procedure, abridged: as §2
In data set [8] the test system is Mus musculus. In words: Analgesic activity in mouse assessed as protection against phenylquinone-induced writhes at 25 mg/kg, po administered 1 hr before phenylquinone challenge relative to control. Type of data set: functional. The procedure, abridged:
as §1

Turning to `COc1ccc(/N=N/C(=N\c2nc(-c3c(-c4ccc(Cl)cc4)[nH]c4ccccc34)cs2)c2c[nH]c3ccccc23)cc1`, the LD50 at 24 h in data set [1] is more than 800 mg/kg. The Activity in the data set on Mus musculus [2] is on record as 18.8%; in the data set with Rattus norvegicus [3], 19.2%.
On the same counts, the results for `COc1ccc(/N=N/C(=N\c2nc(-c3c(-c4ccc(Cl)cc4)[nH]c4ccccc34)cs2)c2c(C)[nH]c3ccccc23)cc1` are more than 800 mg/kg, 13.7% and 15.4%.
In the same order, the values of `Clc1ccc(/N=N/C(=N\c2nc(-c3c(-c4ccc(Cl)cc4)[nH]c4ccccc34)cs2)c2c(-c3ccccc3)[nH]c3ccccc23)cc1` are more than 800 mg/kg, 21.9% and 23.1%.
Take `Cc1[nH]c2ccccc2c1/C=N/c1nc(-c2c(-c3ccc(Cl)cc3)[nH]c3ccccc23)co1`: in data set [1], the LD50 at 24 h was more than 800 mg/kg. For the same compound, the results for the Activity in the data set on Mus musculus [2] and in the data set on Rattus norvegicus [3] were 19.9% and 21.3%, respectively.
`Cc1[nH]c2ccccc2c1/C=N/c1nc(-c2c(-c3ccc(Cl)cc3)[nH]c3ccccc23)cs1`: the Activity with Mus musculus [4] worked out at 64.6%; in the data set with Rattus norvegicus [5], 68.2%; with Rattus norvegicus [7], 36.4%; in the data set on Mus musculus [2], 51.4%; in the data set with Mus musculus [8], 35.1%; in the data set on Rattus norvegicus [3], 53.3%. In data set [6], the TD50 at 8 h amounted to 200 mg/kg. Moreover, the LD50 at 24 h in data set [1] is more than 1000 mg/kg.
On to `CCc1[nH]c2ccccc2c1/C=N/c1nc(-c2c(-c3ccc(Cl)cc3)[nH]c3ccccc23)co1`, for which, in data set [1], the LD50 at 24 h is more than 800 mg/kg. Also, the Activity with Mus musculus [2] is 16.2%; in the data set on Rattus norvegicus [3], 17.3%.
In the same order, the values of `CCc1[nH]c2ccccc2c1/C=N/c1nc(-c2c(-c3ccc(Cl)cc3)[nH]c3ccccc23)cs1` are more than 800 mg/kg, 23.2% and 25.8%.
On to `COc1ccc(/N=N/C(=N\c2nc(-c3c(-c4ccc(Cl)cc4)[nH]c4ccccc34)co2)c2c[nH]c3ccccc23)cc1`, for which the LD50 at 24 h in data set [1] is more than 800 mg/kg. Also, the Activity in the data set with Mus musculus [2] amounted to 19.2%; in the data set with Rattus norvegicus [3], 20.6%.
In the case of `Clc1ccc(/N=N/C(=N\c2nc(-c3c(-c4ccc(Cl)cc4)[nH]c4ccccc34)cs2)c2c[nH]c3ccccc23)cc1`, in data set [1], the LD50 at 24 h is more than 800 mg/kg. The Activity with Mus musculus [2] came out at 8.5%; in the data set on Rattus norvegicus [3], 9.6%.
For `COc1ccc(/N=N/C(=N\c2nc(-c3c(-c4ccc(Cl)cc4)[nH]c4ccccc34)cs2)c2c(-c3ccccc3)[nH]c3ccccc23)cc1`, the LD50 at 24 h in data set [1] was more than 800 mg/kg. For the same compound, the Activity in the data set with Mus musculus [2] is 10.5%; with Rattus norvegicus [3], 11.5%.
On the same counts, the results for `CCc1[nH]c2ccccc2c1C(=N/c1nc(-c2c(-c3ccc(Cl)cc3)[nH]c3ccccc23)co1)/N=N/c1ccc(Cl)cc1` are more than 800 mg/kg, 21.5% and 23.5%.
In the same order, the values of `CCc1[nH]c2ccccc2c1C(=N/c1nc(-c2c(-c3ccc(Cl)cc3)[nH]c3ccccc23)co1)/N=N/c1ccc(OC)cc1` are more than 800 mg/kg, 23.9% and 25.2%.
In the same order, the values of `Cc1[nH]c2ccccc2c1C(=N/c1nc(-c2c(-c3ccc(Cl)cc3)[nH]c3ccccc23)cs1)/N=N/c1ccc(Cl)cc1` are more than 800 mg/kg, 19.8% and 21.2%.
Consider `CCc1[nH]c2ccccc2c1C(=N/c1nc(-c2c(-c3ccc(Cl)cc3)[nH]c3ccccc23)cs1)/N=N/c1ccc(Cl)cc1`, for which the LD50 at 24 h in data set [1] is more than 800 mg/kg. Moreover, the Activity in the data set with Mus musculus [2] was 16.2%; in the data set on Rattus norvegicus [3], 17.3%.
For the compound `Clc1ccc(/N=N/C(=N\c2nc(-c3c(-c4ccc(Cl)cc4)[nH]c4ccccc34)co2)c2c[nH]c3ccccc23)cc1`, the LD50 at 24 h in data set [1] was more than 800 mg/kg. The Activity with Mus musculus [2] was found to be 14.7%; in the data set with Rattus norvegicus [3], 16.2%.
On the same counts, the results for `COc1ccc(/N=N/C(=N\c2nc(-c3c(-c4ccc(Cl)cc4)[nH]c4ccccc34)co2)c2c(C)[nH]c3ccccc23)cc1` are more than 800 mg/kg, 17.8% and 19.1%.
Take `Clc1ccc(/N=N/C(=N\c2nc(-c3c(-c4ccc(Cl)cc4)[nH]c4ccccc34)co2)c2c(-c3ccccc3)[nH]c3ccccc23)cc1`: the LD50 at 24 h in data set [1] is more than 800 mg/kg. Further, the Activity was 26.3% with Mus musculus [2] and 27.9% in the data set with Rattus norvegicus [3].
On the same counts, the results for `Cc1[nH]c2ccccc2c1C(=N/c1nc(-c2c(-c3ccc(Cl)cc3)[nH]c3ccccc23)co1)/N=N/c1ccc(Cl)cc1` are more than 800 mg/kg, 21.2% and 22.1%.
On the same counts, the results for `COc1ccc(/N=N/C(=N\c2nc(-c3c(-c4ccc(Cl)cc4)[nH]c4ccccc34)co2)c2c(-c3ccccc3)[nH]c3ccccc23)cc1` are more than 800 mg/kg, 15.2% and 17.6%.
Regarding `Clc1ccc(-c2[nH]c3ccccc3c2-c2csc(/N=C/c3c(-c4ccccc4)[nH]c4ccccc34)n2)cc1`, the LD50 at 24 h in data set [1] is 800 mg/kg. For the same compound, in the data set with Rattus norvegicus [3], the Activity amounted to 19.7%.
Take `Clc1ccc(-c2[nH]c3ccccc3c2-c2csc(/N=C/c3c[nH]c4ccccc34)n2)cc1`: the LD50 at 24 h in data set [1] is more than 800 mg/kg. Further, the Activity with Mus musculus [2] is 30.6%; with Rattus norvegicus [3], 31.8%.
In the same order, the values of `Clc1ccc(-c2[nH]c3ccccc3c2-c2coc(/N=C/c3c[nH]c4ccccc34)n2)cc1` are more than 800 mg/kg, 20.9% and 22.7%.
On the same counts, the results for `Clc1ccc(-c2[nH]c3ccccc3c2-c2coc(/N=C/c3c(-c4ccccc4)[nH]c4ccccc34)n2)cc1` are more than 800 mg/kg, 23.7% and 25.3%.
As for `CCc1[nH]c2ccccc2c1C(=N/c1nc(-c2c(-c3ccc(Cl)cc3)[nH]c3ccccc23)cs1)/N=N/c1ccc(OC)cc1`, in data set [1], the LD50 at 24 h was more than 800 mg/kg. The Activity in the data set on Mus musculus [2] was found to be 12.3%; in the data set on Rattus norvegicus [3] it was 13.5%.
In the case of `CCCCC1C(=O)N(c2ccccc2)N(c2ccccc2)C1=O` [PHENYLBUTAZONE], the Activity in the data set on Mus musculus [4] came out at 62.3%; in the data set on Rattus norvegicus [5], 65.4%; with Rattus norvegicus [7], 15.2%; in the data set with Mus musculus [2], 37.2%; in the data set with Mus musculus [8], 13.7%; with Rattus norvegicus [3], 38.8%. Further, in data set [6], the TD50 at 8 h worked out at 66.7 mg/kg.
